Data taken from ChEMBL document CHEMBL3785019, “Dihydropyrazole derivatives as telomerase inhibitors: Structure-based design, synthesis, SAR and anticancer evaluation in vitro and in vivo” (Eur J Med Chem, 2016).

What was measured:
[1] = Cytotoxicity against human PC3 cells after 48 hrs by MTT assay; format: functional, cell-based, PC-3
Method in brief: (§1)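 Tumor cells in log phase in RPMI 1640 + 10% FBS, seeded at 3×10^4 cells mL-1 and incubated 24 h (37 °C, 5% CO2). Test samples added at pre-set concentrations (6 wells each), doxorubicin as reference; 48 h exposure. MTT (2.5 mg·mL-1 in PBS) added for 4 h, formazan dissolved in DMSO, A570 read.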

HepG2 = experiment: Cytotoxicity against human HepG2 cells after 48 hrs by MTT assay; format: functional, cell-based; method in brief: as §1
[2] = Cytotoxicity against human MGC803 cells after 48 hrs by MTT assay; format: functional, cell-based, MGC-803; method in brief: as §1
Bcap37 = experiment: Cytotoxicity against human Bcap37 cells after 48 hrs by MTT assay; format: functional, cell-based; method in brief: as §1
[3] = molecular target: Telomerase reverse transcriptase (Homo sapiens, UniProt O14746); experiment: Inhibition of telomerase in human MGC-803 cells after 24 hrs by TRAP-PCR-ELISA assay; format: cell-based
Method in brief: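 Cells lysed in RIPA on ice for 30 min; extract incubated with TRAP mix at 25 °C for 30 min, then 35 PCR cycles. Products hybridized to DIG probe, captured on streptavidin, detected with peroxidase anti-DIG at 490 nm; mean±SD.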

[4] = Homo sapiens, PC-3, 48 h, read-out: IC50
[5] = Homo sapiens, HepG2, 48 h, read-out: IC50
[6] = Homo sapiens, MGC-803, 48 h, read-out: IC50
[7] = Homo sapiens, Bcap37, 48 h, read-out: IC50

Sequence of Telomerase reverse transcriptase (O14746 whole entry): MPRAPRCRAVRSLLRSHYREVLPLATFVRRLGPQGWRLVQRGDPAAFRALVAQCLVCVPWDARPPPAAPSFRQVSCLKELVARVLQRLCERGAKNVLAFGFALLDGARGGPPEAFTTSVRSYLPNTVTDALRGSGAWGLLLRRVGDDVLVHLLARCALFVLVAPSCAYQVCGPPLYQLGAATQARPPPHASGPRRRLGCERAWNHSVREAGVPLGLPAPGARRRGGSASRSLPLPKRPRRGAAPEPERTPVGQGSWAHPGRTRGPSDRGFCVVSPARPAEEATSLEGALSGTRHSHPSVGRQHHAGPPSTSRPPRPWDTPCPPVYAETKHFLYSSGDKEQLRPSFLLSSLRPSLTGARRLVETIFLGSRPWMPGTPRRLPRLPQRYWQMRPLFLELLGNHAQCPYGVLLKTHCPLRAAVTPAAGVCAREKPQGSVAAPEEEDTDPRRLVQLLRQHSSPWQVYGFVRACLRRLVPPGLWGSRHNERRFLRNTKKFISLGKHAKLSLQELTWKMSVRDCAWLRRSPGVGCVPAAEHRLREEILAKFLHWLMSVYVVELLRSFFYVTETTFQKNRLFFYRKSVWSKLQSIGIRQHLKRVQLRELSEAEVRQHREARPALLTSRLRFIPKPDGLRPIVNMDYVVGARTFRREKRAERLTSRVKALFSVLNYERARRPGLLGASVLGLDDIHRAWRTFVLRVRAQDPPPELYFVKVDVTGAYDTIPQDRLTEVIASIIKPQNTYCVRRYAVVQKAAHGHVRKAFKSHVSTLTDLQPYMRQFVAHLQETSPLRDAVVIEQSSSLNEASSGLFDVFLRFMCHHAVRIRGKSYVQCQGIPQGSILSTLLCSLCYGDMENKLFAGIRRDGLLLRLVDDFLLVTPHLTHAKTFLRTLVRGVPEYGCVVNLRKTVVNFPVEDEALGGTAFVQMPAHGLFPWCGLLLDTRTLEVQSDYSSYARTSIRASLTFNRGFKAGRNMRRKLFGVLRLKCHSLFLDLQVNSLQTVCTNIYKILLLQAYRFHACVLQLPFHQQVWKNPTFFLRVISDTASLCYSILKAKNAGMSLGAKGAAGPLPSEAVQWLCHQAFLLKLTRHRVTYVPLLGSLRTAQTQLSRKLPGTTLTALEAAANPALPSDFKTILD

Row | IC50 [3] | Structure (SMILES) | IC50 [1, 4] | IC50 (HepG2; [5]) | IC50 [2, 6] | IC50 (Bcap37; [7]) | IC50 (HepG2; hepg2) | IC50 ([2]; mgc-803) | IC50 (Bcap37; bcap37) | IC50 ([1]; pc-3)
1 | – | O=C(CNC1CCCCC1)N1N=C(c2cc3ccccc3oc2=O)CC1c1ccccc1 (centres undefined) | 48.5 µM | 34.4 µM | 26.4 µM | 38.3 µM | – | – | – | –
2 | 3.3 µM | O=C(CN1CCSCC1)N1N=C(c2cc3ccccc3oc2=O)CC1c1ccccc1 (centres undefined) | 4 µM | 8.96 µM | 10.3 µM | 8.2 µM | – | – | – | –
3 | – | CC1=NN(C(=O)CN(CC(C)C)CC(C)C)C(c2ccccc2O)C1 (centres undefined) | 32.2 µM | 49.2 µM | 30 µM | 40.5 µM | – | – | – | –
4 | 5.44 µM | CC1=NN(C(=O)CN2CCCC2)C(c2ccccc2O)C1 (centres undefined) | 6.67 µM | 5.54 µM | 17.9 µM | 5.35 µM | – | – | – | –
5 | – | CC1=NN(C(=O)COc2ccc(Cl)cc2)C(c2cc(Br)ccc2O)C1 (centres undefined) | 49 µM | – | 23.6 µM | 36.8 µM | Not Active | – | – | –
6 | – | COc1cccc2c1C(=O)c1c(O)c3c(c(O)c1C2=O)C[C@@](O)(C(=O)CO)C[C@@H]3O[C@H]1C[C@H](N)[C@H](O)[C@H](C)O1 [DOXORUBICIN] | 0.87 µM | 1.34 µM | – | 1.12 µM | – | – | – | –
7 | – | CC1=NN(C(=O)CN(C(C)C)C(C)C)C(c2ccccc2O)C1 (centres undefined) | 32.3 µM | 15.1 µM | 31.2 µM | 4.96 µM | – | – | – | –
8 | – | CC1=NN(C(=O)CN2CC(C)CC(C)C2)C(c2ccccc2O)C1 (centres undefined) | 36.4 µM | 51.9 µM | 30.7 µM | 20.9 µM | – | – | – | –
9 | 3.63 µM | CCC(=O)N1N=C(c2cc3ccccc3oc2=O)CC1c1ccccc1 (centres undefined) | 4.37 µM | 9.61 µM | 5.3 µM | 46.3 µM | – | – | – | –
10 | 8.4 µM | COc1ccccc1C1CC(C)=NN1C(=O)CN1CCC(OC)CC1 (centres undefined) | 27.2 µM | 22 µM | 9.55 µM | 18.8 µM | – | – | – | –
11 | – | Cc1ccc(S(=O)(=O)N2N=C(c3cc4ccccc4oc3=O)CC2c2ccccc2)cc1 (centres undefined) | 48.6 µM | – | 50.2 µM | 30.3 µM | Not Active | – | – | –
12 | 11 µM | COc1ccccc1C1CC(C)=NN1C(=O)C[N+]1(C)CCCC1 (centres undefined) | 11.2 µM | 32.2 µM | 12.2 µM | 9.98 µM | – | – | – | –
13 | 22.3 µM | COc1ccc(NCC(=O)N2N=C(C)CC2c2ccccc2O)cc1 (centres undefined) | 51.6 µM | 39.1 µM | 9.87 µM | 45.5 µM | – | – | – | –
14 | – | CC1=NN(C(=O)CN2CCC(c3ccccc3)CC2)C(c2ccccc2O)C1 (centres undefined) | 20.4 µM | 23.3 µM | 12.3 µM | 33.7 µM | – | – | – | –
15 | – | CC1=NN(S(=O)(=O)c2ccc(C)cc2)C(c2cc(Br)ccc2O)C1 (centres undefined) | 33.2 µM | 20.8 µM | 30.7 µM | 36.8 µM | – | – | – | –
16 | – | CC1=NN(C(=O)c2ccc(C)cc2)C(c2cc(Br)ccc2O)C1 (centres undefined) | 41.2 µM | 23.2 µM | 21 µM | 32.6 µM | – | – | – | –
17 | – | Cc1ccc(C(=O)N2N=C(c3cc4ccccc4oc3=O)CC2c2ccccc2)cc1 (centres undefined) | 13.2 µM | 52.3 µM | 31.3 µM | 26.1 µM | – | – | – | –
18 | – | CC(=O)Oc1ccccc1C1CC(C)=NN1C(=O)CN(C(C)C)C(C)C (centres undefined) | 24.5 µM | 34.1 µM | 20.1 µM | 19.4 µM | – | – | – | –
19 | – | CC1=NN(C(=O)CCc2ccccc2)C(c2cc(Br)cc(Br)c2O)C1 (centres undefined) | 11.3 µM | 9.17 µM | 17.1 µM | 27.2 µM | – | – | – | –
20 | – | CC1CCCN(CC(=O)N2N=C(c3cc4ccccc4oc3=O)CC2c2ccccc2)C1 (centres undefined) | 28.3 µM | – | – | – | Not Active | Not Active | Not Active | –
21 | – | CC1=NN(C(=O)CN2CCCC(C)C2)C(c2ccccc2O)C1 (centres undefined) | 35.5 µM | 17.9 µM | 42.9 µM | 35.6 µM | – | – | – | –

Row | IC50 [3] | Structure (SMILES) | IC50 [1, 4] | IC50 (HepG2; [5]) | IC50 [2, 6] | IC50 (Bcap37; [7]) | IC50 (HepG2; hepg2) | IC50 ([2]; mgc-803) | IC50 (Bcap37; bcap37) | IC50 ([1]; pc-3)
22 | – | CC1=NN(C(=O)c2ccccc2Cl)C(c2ccccc2O)C1 (centres undefined) | 42.5 µM | 25.2 µM | 18.3 µM | 30.2 µM | – | – | – | –
23 | – | O=C(CN1CCCC1)N1N=C(c2cc3ccccc3oc2=O)CC1c1ccccc1 (centres undefined) | 50.2 µM | 44.3 µM | – | – | – | Not Active | Not Active | –
24 | – | CC1=NN(C(=O)c2ccc([N+](=O)[O-])cc2)C(c2ccccc2O)C1 (centres undefined) | 36.6 µM | 30.1 µM | 50 µM | 45.2 µM | – | – | – | –
25 | – | CCN(CC)CC(=O)N1N=C(C)CC1c1ccccc1O (centres undefined) | 25.9 µM | 51.6 µM | 39.8 µM | 45.7 µM | – | – | – | –
26 | – | CCC(=O)N1N=C(C)CC1c1cc(Br)ccc1O (centres undefined) | 37.8 µM | – | 50.3 µM | 20.8 µM | Not Active | – | – | –
27 | – | CC1=NN(C(=O)c2ccc(C)cc2)C(c2cc(Br)cc(Br)c2O)C1 (centres undefined) | 41.2 µM | – | 56.5 µM | – | Not Active | – | Not Active | –
28 | – | CC1=NN(C(=O)CCc2ccccc2)C(c2cc(Br)ccc2O)C1 (centres undefined) | 16.2 µM | 17.9 µM | 21.2 µM | 41.3 µM | – | – | – | –
29 | – | CC1=NN(C(=O)c2ccc(C)cc2)C(c2ccccc2O)C1 (centres undefined) | 40.6 µM | 11.3 µM | 26.3 µM | 9.97 µM | – | – | – | –
30 | – | CC1=NN(C(=O)/C=C/c2ccccc2)C(c2ccccc2O)C1 (centres undefined) | 42 µM | 29 µM | 39.6 µM | – | – | – | Not Active | –
31 | – | CC1=NN(S(=O)(=O)c2ccc([N+](=O)[O-])cc2)C(c2cc(Br)cc(Br)c2O)C1 (centres undefined) | 50 µM | – | 40.1 µM | – | Not Active | – | Not Active | –
32 | – | CC1=NN(C(=O)CN2CCSCC2)C(c2ccccc2O)C1 (centres undefined) | 29.2 µM | 45.3 µM | 31.5 µM | 20.6 µM | – | – | – | –
33 | – | CCN(CC)C1CCN(CC(=O)N2N=C(c3cc4ccccc4oc3=O)CC2c2ccccc2)CC1 (centres undefined) | 26.1 µM | 19.3 µM | 32.4 µM | 15.5 µM | – | – | – | –
34 | – | CC(C)(C)NCC(=O)N1N=C(c2cc3ccccc3oc2=O)CC1c1ccccc1 (centres undefined) | 16.4 µM | 31.4 µM | 15.4 µM | 36.2 µM | – | – | – | –
35 | – | CC1CCCCN1CC(=O)N1N=C(c2cc3ccccc3oc2=O)CC1c1ccccc1 (centres undefined) | 36.3 µM | – | – | – | Not Active | Not Active | Not Active | –
36 | – | CC1=NN(C(=O)COc2ccc(Cl)cc2)C(c2cc(Br)cc(Br)c2O)C1 (centres undefined) | 40.2 µM | – | 50 µM | 46.3 µM | Not Active | – | – | –
37 | – | CC1=NN(C(=O)CN2CCC(Cl)CC2)C(c2ccccc2O)C1 (centres undefined) | 34.8 µM | 42.1 µM | 30.3 µM | 28.6 µM | – | – | – | –
38 | – | O=C(CNC1CC1)N1N=C(c2cc3ccccc3oc2=O)CC1c1ccccc1 (centres undefined) | 28.5 µM | – | – | – | Not Active | Not Active | Not Active | –
39 | – | CC1CC(C)CN(CC(=O)N2N=C(c3cc4ccccc4oc3=O)CC2c2ccccc2)C1 (centres undefined) | – | – | – | – | Not Active | Not Active | Not Active | Not Active
40 | – | CC(C)(C)OC(=O)N1CCN(CC(=O)N2N=C(c3cc4ccccc4oc3=O)CC2c2ccccc2)CC1 (centres undefined) | 36.4 µM | 28.4 µM | – | 29.7 µM | – | Not Active | – | –
41 | – | CN1CCN(CC(=O)N2N=C(c3cc4ccccc4oc3=O)CC2c2ccccc2)CC1 (centres undefined) | 25.8 µM | 33.1 µM | 46.1 µM | 16.9 µM | – | – | – | –
